Assay [1] relates to Botrytis cinerea. Kind of assay: Antifungal activity against Botryotinia fuckeliana grown assessed as induction of production of p-nitrophenyl butyrate esterase after 20 days relative to control. The assay is classed as functional. Summed up: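 Ground pregrown mycelium (3 days, malt-yeast, 22 °C) moved to minimum medium with 1% cutin or 1% pectin plus diterpenoid at 40 µg/mL, 22 °C. Filtrates sampled over 30 days. Esterase measured with 0.62 mM p-nitrophenylbutyrate in 100 mM sodium phosphate pH 8.0 with Triton X-100, 10 min at 22 °C, A405. 1 U releases 1 µmol p-nitrophenol/min.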

In assay [2] the test system is Botrytis cinerea. Kind of assay: Antifungal activity against Botryotinia fuckeliana assessed as reduction in mycelial growth rate at 40 to 160 ug/ml up to 9 days (reference value: 1.82 cm/day). The assay is classed as functional.
Assay [3] has as its system Botrytis cinerea. Kind of assay: Antifungal activity against Botryotinia fuckeliana assessed as inhibition of mycelial growth at 40 to 160 ug/ml up to 6 days. The assay is classed as functional, organism-based.
In assay [4] the test system is Botrytis cinerea. Put plainly: Antifungal activity against Botryotinia fuckeliana grown assessed as induction of production of laccase after 10 days relative to control. The class given is functional. Summed up: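 Mycelium pregrown 3 days at 22 °C in malt-yeast liquid, ground with glass beads and transferred to minimum medium with 1% pectin plus diterpenoid at 40 µg/mL. Culture filtrate taken at day 10. Laccase read with 0.1 mM syringaldazine in 50 mM sodium phosphate pH 6.0, 15 min at 22 °C, A530. 1 U = 0.1 absorbance increase per min. ≥5 experiments, ANOVA/LSD.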

In assay [5] the test system is Botrytis cinerea. Kind of assay: Antifungal activity against Botryotinia fuckeliana assessed as inhibition of mycelial growth at 40 to 160 ug/ml up to 7 days. The class given is functional, organism-based.
Assay [6] deals with Botrytis cinerea. Put plainly: Antifungal activity against Botryotinia fuckeliana inoculated in tomato leaf assessed as reduction in lesion area at 40 ug/ml after 4 days (Rvb =9.7 +/- 1.8 mm2 ). The assay is classed as functional.
For assay [7], the system named is Botrytis cinerea. Put plainly: Antifungal activity against Botryotinia fuckeliana grown assessed as membrane leakage measuring efflux of phosphorus at 100 ug/ml after 6 hr by ICP-OES analysis. The class given is functional, organism-based. Summed up: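 Pregrown mycelia held in 5 mM Tris-HCl pH 7.0 with diterpenoid at final 100 µg/mL (or methanol control) at 22 °C for 6 or 24 h. Phosphorus in the bathing medium measured by ICP-OES. Saponins (100 mg/mL in 10 mM sodium acetate pH 4.5, 6 h) served as positive control. ≥5 experiments, mean ± SD, ANOVA with LSD (P ≤ 0.05).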

For assay [8], the system named is Botrytis cinerea. Kind of assay: Antifungal activity against Botryotinia fuckeliana grown in malt-yeast extract medium assessed as inhibition of mycelial growth at 40 to 160 ug/ml. The assay is classed as functional. Summed up: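 Strain G29 conidia at final 3 × 10^5 conidia/mL in malt-yeast extract medium or liquid minimum medium with 1% glucose. Diterpenoids added from methanol at final 40 µg/mL, methanol evaporated before inoculation. Grown in dark at 22 °C for 5 days. Mycelial wet weight gives % inhibition relative to methanol control. ≥5 independent experiments, mean ± SD.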

The source of these data is ChEMBL document CHEMBL3044962, “Characterization of the antifungal activity on Botrytis cinerea of the natural diterpenoids kaurenoic acid and 3beta-hydroxy-kaurenoic acid” (2004).

Calls of active or inactive are those of the source. The calls are words filed in the database; no cut-off is given here.

Take `C=C1C[C@@]23CC[C@H]4[C@@](C)(CCC[C@@]4(C)C(=O)O)[C@@H]2CC[C@@H]1C3` [KAURENOIC ACID]: the Ratio in the assay on Botrytis cinerea [1] was 2. In the assay with Botrytis cinerea [2], the GI stood at 1.49 cm/day. Also, the “growth inhibition (GI)” value in the assay on Botrytis cinerea [3] and in the assay with Botrytis cinerea [5] was “Active” throughout. Moreover, the result in the assay with Botrytis cinerea [4] and in the assay on Botrytis cinerea [7] was Active. The Activity in the assay with Botrytis cinerea [6] is given as 7.5 mm2. The “growth inhibition (GI)” value in the assay with Botrytis cinerea [8] was “inactive”.
